Experimental findings from ChEMBL document CHEMBL4052717, “Novel 3H-[1,2,3]triazolo[4,5-c]pyridine derivatives as GPR119 agonists: Synthesis and structure-activity/solubility relationships” (Bioorg Med Chem, 2017) are described below.

As a reminder, the pEC50 is the negative decadic logarithm of the EC50, by convention in mol/L. By half-life is commonly meant the time in which the quantity being followed falls by half. A higher half-life goes with slow loss. Broadly, the bioavailability is the share of a dose that reaches the circulation, judged against a reference dose that is usually intravenous. A higher bioavailability goes with much systemic uptake. A word on the clearance: it is the rate of elimination divided by the concentration. The low end stands for a low capacity for elimination, the high end for a high capacity for elimination. What is called AUC(0-inf) is total exposure, with the tail of the curve extrapolated. A high value points to high exposure.

pEC50: −log10 of the molar value. Converted amounts (≈) assume the structure as drawn. Some results are limits rather than exact numbers.

The nature of data set [1]: Thermodynamic solubility of the compound in pH 6.8 phosphate buffer after 24 hrs by HPLC analysis. The class given is physicochemical. Particulars: read-out: Therm_solubility. The procedure, abridged: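 Excess solid in pH 6.8 phosphate buffer was shaken 24 h at 25 °C and centrifuged (3000 and 11000 rpm, 10 min). Supernatant was diluted in 50% aqueous acetonitrile and quantified by reversed-phase HPLC (0.1% phosphoric acid/acetonitrile, 40 °C column, UV 210 nm).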

A short description of data set [2]: Drug metabolism in human liver microsomes assessed per mg protein after 15 mins. In kind it is ADME, microsome. The settings on record: read-out: Drug metabolism. The procedure, abridged:
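Compound was incubated 15 min with human liver microsomes at 1 mg protein/mL; the value is reported as percent metabolized.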
(In general: Liver microsomes are a subcellular fraction often used to study metabolism.)

The target of data set [3] is T1, Glucose-dependent insulinotropic receptor (Homo sapiens, UniProt Q8TDV5).
T1 sequence (Q8TDV5 whole entry): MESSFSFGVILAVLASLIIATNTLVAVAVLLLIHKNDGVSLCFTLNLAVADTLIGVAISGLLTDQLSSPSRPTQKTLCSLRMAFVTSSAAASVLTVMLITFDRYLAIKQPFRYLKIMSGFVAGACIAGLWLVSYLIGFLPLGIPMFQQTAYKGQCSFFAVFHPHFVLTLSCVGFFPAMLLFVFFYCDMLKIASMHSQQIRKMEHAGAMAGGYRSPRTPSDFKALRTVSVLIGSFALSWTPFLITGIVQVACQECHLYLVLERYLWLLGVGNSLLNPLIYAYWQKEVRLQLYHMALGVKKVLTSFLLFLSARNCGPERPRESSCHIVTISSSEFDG
In words: Agonist activity at human GPR119 expressed in Flp-In-T-Rex-HEK293 cells assessed as stimulation of cAMP level measured after 30 mins by HTRF assay. The class given is functional, cell-based. Put shortly: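 Flp-In-T-Rex-HEK293 cells overexpressing human GPR119 were induced with tetracycline for 24 h, then seeded at 5000 cells/well in DMEM with 1 mM IBMX and 0.01% BSA. Cells were exposed to compound for 30 min at 37 °C, and cAMP was read by HTRF (HiRange kit). Basal cAMP was subtracted, and EC50 is the concentration giving 50% of maximal response on dose-response curves.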
Background: Changes in cAMP serve as a functional read-out for many G protein-coupled receptors.

Data set [4] in a line: Half life in Sprague-Dawley rat at 3 mg/kg, iv administered as single dose by LC-MS/MS analysis. The class given is ADME, organism-based. The settings on record: in vivo. Put shortly: (§1)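 Fasted male Sprague-Dawley rats received a single dose, either 3 mg/kg iv in 20% 2-hydroxypropyl-β-cyclodextrin or 10 mg/kg orally in 0.5% methylcellulose with 0.1% Tween80. Tail-vein blood was taken at each time point and spun to plasma. Analyte was quantified by LC-MS/MS, and parameters were derived by non-compartmental analysis.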

Data set [5] in a line: Oral bioavailability in Sprague-Dawley rat at 10 mg/kg administered as single dose by LC-MS/MS analysis. In kind it is ADME, organism-based. The settings on record: in vivo. The procedure, abridged: as §1
Data set [6] can be described thus: Permeability of the compound at pH 6.2 by PAMPA. The class given is physicochemical. Particulars: read-out: permeability. (In PAMPA a lipid-coated filter parts donor from acceptor wells.)
A short description of data set [7]: Clearance in Sprague-Dawley rat at 3 mg/kg, iv administered as single dose by LC-MS/MS analysis. In kind it is ADME, organism-based. Particulars: in vivo. Put shortly: as §1
Data set [8] in a line: Volume of distribution at steady state in Sprague-Dawley rat at 3 mg/kg, iv administered as single dose by LC-MS/MS analysis. The settings on record: in vivo, read-out: Vdss. In kind it is ADME, organism-based. The procedure, abridged:
as §1

Data set [9] in a line: AUC (0 to infinity) in Sprague-Dawley rat at 10 mg/kg, po administered as single dose by LC-MS/MS analysis. In kind it is ADME, organism-based. Also noted: dose 10 mg/kg, route oral, time infinity. Particulars: in vivo. The procedure, abridged:
as §1

With `CC(C)(OC(=O)N1CCC(n2ncc3cc(-c4ccc(S(C)(=O)=O)cc4)ncc32)CC1)C(F)F`, the solubility thermodynamic at 24 h in data set [1] came out at 0.28 µM (≈ 0.138 µg/mL).
`CC(C)OC(=O)N1CCC(n2ncc3cc(-c4ccc(S(C)(=O)=O)cc4)ncc32)CC1`: the solubility thermodynamic at 24 h in data set [1] is 1.51 µM (≈ 0.668 µg/mL).
For the compound `CC(C)COC(=O)N1CCC(n2ncc3cc(-c4ccc(S(C)(=O)=O)cc4)ncc32)CC1`, in data set [1], the solubility thermodynamic at 24 h stood at 1.18 µM (≈ 0.539 µg/mL).
As for `CCNC(=O)c1cc(F)c(-c2cc3cnn(C4CCN(C(=O)OC(C)C)CC4)c3cn2)cc1F`, in data set [1], the solubility thermodynamic at 24 h came to 2.84 µM (≈ 1.34 µg/mL). In data set [2], the metabolised at 0.25 h is 12.4%.
Regarding `CCc1cnc(N2CCC(n3ncc4cc(-c5ccc(S(C)(=O)=O)cc5)ncc43)CC2)nc1`, the solubility thermodynamic at 24 h in data set [1] was 0.26 µM (≈ 0.12 µg/mL).
Take `CCc1cnc(N2CCC(n3nnc4cc(-c5ccc(S(C)(=O)=O)cc5)ncc43)CC2)nc1`: in data set [1], the solubility thermodynamic at 24 h was 0.28 µM (≈ 0.13 µg/mL). For the same compound, the pEC50 in data set [3] was 7.68.
As to `CCNC(=O)c1c(C)cc(-c2cc3nnn(C4CCN(c5ncc(CC)cn5)CC4)c3cn2)cc1C`, the solubility thermodynamic at 24 h in data set [1] was found to be 5.01 µM (≈ 2.43 µg/mL). In data set [3], the pEC50 was 7.57.
The corresponding values for `CCNC(=O)c1ccc(-c2cc3nnn(C4CCN(c5ncc(CC)cn5)CC4)c3cn2)cc1Cl` are under 0.16 µM and 7.74.
On to `CCNC(=O)c1ccc(-c2cc3nnn(C4CCN(c5ncc(CC)cn5)CC4)c3cn2)c(F)c1F`, for which the pEC50 in data set [3] was 8.00.
In the case of `CC(C)OC(=O)N1CCC(n2nnc3cc(-c4cc(F)c(C(=O)N5CCC5)cc4F)ncc32)CC1`, the solubility thermodynamic at 24 h in [1] is 2.7 µM (≈ 1.31 µg/mL). In addition, the pEC50 in data set [3] was 7.21. Also, the metabolised at 0.25 h in data set [2] is 5.4%.
Consider `CCc1cnc(N2CCC(n3nnc4cc(-c5ccc(S(C)(=O)=O)c(F)c5)ncc43)CC2)nc1`, for which the solubility thermodynamic at 24 h in [1] was under 0.15 µM. Besides, the pEC50 in data set [3] is 8.05.
For `CCNC(=O)c1ccc(-c2cc3nnn(C4CCN(c5ncc(CC)cn5)CC4)c3cn2)c(C(F)(F)F)c1`, in that order: 1.2 µM (≈ 0.629 µg/mL) and 7.22.
With `CCNC(=O)c1ccc(-c2cc3nnn(C4CCN(c5ncc(CC)cn5)CC4)c3cn2)cc1C(F)(F)F`, the solubility thermodynamic at 24 h in [1] was determined as 0.51 µM (≈ 0.268 µg/mL). For the same compound, the pEC50 in data set [3] is 7.41.
`CCNC(=O)c1cc(F)c(-c2cc3nnn(C4CCN(C(=O)OC(C)C)CC4)c3cn2)cc1F`: the solubility thermodynamic at 24 h in [1] amounted to 5.5 µM (≈ 2.6 µg/mL). Besides, in data set [3], the pEC50 was 7.43. Besides, the metabolised at 0.25 h in data set [2] was 11%.
In the case of `CCNC(=O)c1cc(F)c(-c2cc3nnn(C4CCN(c5ncc(CC)cn5)CC4)c3cn2)cc1F`, the solubility thermodynamic at 24 h in data set [1] is 0.24 µM (≈ 0.118 µg/mL). The pEC50 in data set [3] was 8.70.
Regarding `CCc1cnc(N2CCC(n3ncc4cc(-c5ccc(S(C)(=O)=O)cc5)c(C)cc43)CC2)nc1`, the pEC50 in data set [3] was 7.15.
Turning to `CCc1cnc(N2CCC(n3ncc4cc(-c5ccc(S(C)(=O)=O)cc5)ccc43)CC2)nc1`, the solubility thermodynamic at 24 h in [1] was under 0.11 µM. In addition, the pEC50 in [3] is 7.85.
Turning to `CCNC(=O)c1ccc(-c2cc3nnn(C4CCN(c5ncc(CC)cn5)CC4)c3cn2)c(C)c1`, in [1], the solubility thermodynamic at 24 h was under 0.09 µM. Also, the pEC50 in data set [3] was 7.72.
On to `CCc1cnc(N2CCC(n3nnc4cc(-c5ccc(S(C)(=O)=O)cc5)ccc43)CC2)nc1`, for which, in data set [1], the solubility thermodynamic at 24 h is under 0.13 µM. Besides, in data set [3], the pEC50 is 7.51.
The compound `CC(C)OC(=O)N1CCC(n2nnc3cc(-c4cc(F)c(C(=O)N5CCCC5)cc4F)ncc32)CC1` had a half-life in [4] of 14.5 min. In data set [1], the solubility thermodynamic at 24 h came out at 15.9 µM (≈ 7.93 µg/mL). In addition, the bioavailability in data set [5] is 16.7%. The Papp in [6] came to 97 ×10⁻⁶ cm/s. The clearance in data set [7] is 27.2 mL/min/kg. The pEC50 in data set [3] was 7.19. For the same compound, in data set [8], the Vd was found to be 0.557 L/kg. In data set [9], this compound gave an AUC(0-inf) of 1030 ng·h/mL. The metabolised at 0.25 h in data set [2] came to 9.3%.
For `CCc1cnc(N2CCC(n3nnc4cc(-c5ccc(S(C)(=O)=O)cc5F)ncc43)CC2)nc1`, the solubility thermodynamic at 24 h in data set [1] was under 0.12 µM. Moreover, the pEC50 in data set [3] is 8.15.
Consider `CC(C)NC(=O)c1cc(F)c(-c2cc3nnn(C4CCN(C(=O)OC(C)C)CC4)c3cn2)cc1F`, for which, in [1], the solubility thermodynamic at 24 h turned out to be 0.84 µM (≈ 0.409 µg/mL). Besides, the pEC50 in [3] is 7.48.
The corresponding values for `CCNC(=O)c1ccc(-c2cc3nnn(C4CCN(c5ncc(CC)cn5)CC4)c3cn2)c(Cl)c1` are 0.24 µM (≈ 0.118 µg/mL) and 7.89.
The corresponding values for `CCNC(=O)c1ccc(-c2cc3nnn(C4CCN(c5ncc(CC)cn5)CC4)c3cn2)cc1C` are 1.79 µM (≈ 0.842 µg/mL) and 7.74.
With `CCNC(=O)c1cc(C)c(-c2cc3nnn(C4CCN(c5ncc(CC)cn5)CC4)c3cn2)c(C)c1`, the solubility thermodynamic at 24 h in data set [1] came to 1.86 µM (≈ 0.901 µg/mL). Besides, the pEC50 in data set [3] was 7.08.
As to `CCNC(=O)c1ccc(-c2cc3nnn(C4CCN(c5ncc(CC)cn5)CC4)c3cn2)c(F)c1`, the pEC50 in data set [3] was 7.82.
Same read-out and setting: next, `CCc1cnc(N2CCC(n3ncc4c(C)c(-c5ccc(S(C)(=O)=O)cc5)ccc43)CC2)nc1`: 5.47.
